System: MS2 coat protein
Assay: apparent Kd, MS2 coat protein; higher = weaker binding; RNA-MaP array; tryptophan 2.4 mM where present
In short: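 SNAP-549-labelled MS2 coat protein, doubled from 0.7 or 1.5 nM to 3 µM, was titrated over designs transcribed by stalled E. coli RNA polymerase on Illumina sequencing-chip clusters. Titrations were run without and then with constant ligand in 100 mM Tris-HCl pH 7.5, 80 mM KCl, 4 mM MgCl2, BSA, DTT, yeast tRNA and Tween-20. The apparent Kd is the median of filtered per-cluster fits to green signal normalised to red-channel RNA signal and control-cluster median Fmax.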

[1] = designed as: ON switch for tryptophan, no ligand
[2] = ligand present: tryptophan, designed as: ON switch for tryptophan
[3] = designed as: OFF switch for tryptophan, no ligand
[4] = ligand present: tryptophan, designed as: OFF switch for tryptophan

Sequence	apparent Kd [1]	apparent Kd [2]	apparent Kd [3]	apparent Kd [4]
AAUCAUGAAAACAUGACAUGAGGAUCACUCCGAGGACCGGUACGGCCGCCACUCGCGAGGAGGCACAUGAGGAUCACCCAUGUUA	69 nM	82.7 nM	–	–
GGUUACUCUACGGCCGCCACUGUAAAGUAAAGAUUACUGUACAUGACAUGAGGAUCACCCAUGUACAGGACCGGGUAGUGUAACC	23.1 nM	21.5 nM	–	–
GUGCCGCAUUCACAUGAGGAUCACCCAUGUCGAGGACCGGUACGGCCGCCACUCGACGUGCUUACAGGUCCUUUACGGCCCAAUA	–	–	38.1 nM	18.8 nM
ACAUGAGGAUCACCCAUGUCAUGAGGUUCACGAGGACCGGUACGGCCGCCACUCGACAUGAGGGUCACCCGUGAACGGAACACCC	14.8 nM	20 nM	–	–
AACGUCUUGUCGGCCGCCACUGUAUGGUGCGUGACAUGAAACAUGAGGAUCACCCAUGUAGCAUGCAGGACCGGGACAGUGCCAA	–	–	9.84 nM	17.8 nM
GCUAGGUCAUCGGCCGCCACUAACGAUGGCUCCGACAUGAGGAUCACCCAUGUGCCACAUGCGCAUAGGACCGGGAUGACCUAGC	18.5 nM	14.3 nM	–	–
AGAUGAGUCACGGCCGCCACUCUUAUCAGGAUCACCCAUGGUUGACAUGAGGAUCACCCAUGUAUGAGGACCGGGUGAUGAGCAU	–	–	12.2 nM	15.6 nM
GAAUAAGAAUCGGCCGCCACUCACAUGAGGAUCACCCAUGUACAUGAGGAACAUGAAAAUCACCCGAGGACCGGGAUAUAUGUUC	–	–	70 nM	66.9 nM
ACAUUAGCCACGGCCGCCACUGCUUUAUGAUUAUAAGGAUUAAUGAACAUGAGGAUCACCCAUGUCAGGACCGGGUGCCUACCAU	29.8 nM	29.7 nM	–	–
AGCCACUCGAGUGAUCCUCACGAGUGGCUACGAGGACCGGUACGGCCGCCACUCGAAUUAACAUGAGGAUCACCCAUGUAAUCAC	65.5 nM	50.2 nM	–	–
CGAGUGCUGUCGGCCGCCACUGCACAUGAGGAUCACCCAUGUAAAAGCUGGCUGUGACUGGUGUUCAGGACCGGGACAGGGUCUU	–	–	10.7 nM	25.4 nM
AUAACGAGUGGUGGAAUACAUGGGUGAUAACGAGGACCGGUACGGCCGCCACUCGAUAACAUGAGGAUCACCCAUGUAAUAAUAA	–	–	161 nM	31.1 nM
UAUCGUCAGACGGCCGCCACUAGAACAUGAGGAUCACCCAUGUAGGUCCUAGAUUCCUCAAUAACUAGGACCGGGUCUGACGAAU	–	–	140 nM	97.3 nM
AUUAAGGAUAUAUAGAAGGCGGAGAAGAGACGAGGACCGGUACGGCCGCCACUCGUGUUAGUUAACAUGAGGAUCACCCAUGUAA	80.6 nM	18.7 nM	–	–
CGAGUGAGUUCAAUCGAAUAACGGUUUUCGCGAGGACCGGUACGGCCGCCACUCGUGUGAUAUCACACAUGAGGAUCACCCAUGU	37.9 nM	31.6 nM	–	–
CACGAUUUGUCGGCCGCCACUAAGGUAACUCUUCUCACAUGAGGAUCACCCAUGUGCCCGAAGCUUAGGACCGGGAUAAUGGGUG	118 nM	40.8 nM	–	–
AUAUAUACAUGAGGAUCACCCAUGUUAUUUCGAGGACCGGUACGGCCGCCACUCGAUAGAGUAGAAGUAAAUUUUAAUUCAUGUA	14.3 nM	14.1 nM	–	–

Sequence	apparent Kd [1]	apparent Kd [2]	apparent Kd [3]	apparent Kd [4]
UUCACAUGGUAUGAAUAUACAUAUAAGAAACGAGGACCGGUACGGCCGCCACUCGUGCCGGAAACAUGAGGAUCACCCAUGUGUU	–	–	63.5 nM	58.5 nM
CGACUGUAAAGUCGACCGGUCAUCAAUAAUCGAGGACCGGUACGGCCGCCACUCGAUGUGAUUUCACAUGAGGAUCACCCAUGUA	23.9 nM	22.2 nM	–	–
GCCGCGGCCGGAAUAAACAUGGGUAAAUAACGAGGACCGGUACGGCCGCCACUCGAGAUAAAUAACAUGAGGAUCACCCAUGUAC	–	–	163 nM	80.3 nM
GGCACAUAGUCGGCCGCCACUAGAUUUUAGUGGAAUAACAUGAGGAUCACCCAUGUAUUUGGGACUAGGACCGGGACUAUGUGCC	–	–	32.8 nM	22.2 nM
CUACAUUUGUAGAAACCGGUCAACAUUAUUCGAGGACCGGUACGGCCGCCACUCGUAUAAUUUAAUACAUGAGGAUCACCCAUGU	14.6 nM	15.9 nM	–	–
AUUCAUGGAAACAUGACAUAGGGAUCUAGCCGAGGACCGGUACGGCCGCCACUCGCUUGGAGGCACAUGAGGAUCACCCAUGUUA	145 nM	48.7 nM	–	–
AAGACAUGAGGAUCACCCAUGUCGUCUACACGAGGACCGGUACGGCCGCCACUCGUUUGCCAAUGAGCGCAUGCGGCCUGGGUAU	–	–	13.3 nM	24.1 nM
AAAACAUGAGGAUCACCCAUGUACAUGGGUCGAGGACCGGUACGGCCGCCACUCGCCGCCCGCCCGCCCGCCACCUCUCCCGCCC	69.9 nM	66.2 nM	–	–
CAAAGUUCGUCUCUGGUCCUCUAAUCGGCUCGAGGACCGGUACGGCCGCCACUCGCCCGACAUGAGGAUCACCCAUGUCUGUAAA	–	–	13.2 nM	10.9 nM
AUGCAGAACACGGCCGCCACUCCAUGUAUACAUGAGGAUCACCCAUGUAAUUUGUAUUUUUUAUAGAGGACCGGGUGAAAUGCAA	33.5 nM	18.2 nM	–	–
GACUAUAUGAUAUGUCAGAAAUCCUCGAAACGAGGACCGGUACGGCCGCCACUCGAGUGAUAAACAUGAGGAUCACCCAUGUAAA	–	–	22.5 nM	51.9 nM
AGAGCAUUGACGGCCGCCACUCAUGUCACAUGAGGAUCACCCAUGUGAUGGGUGAUAGCCCGGUUGAGGACCGGGUCAAUGCUCA	18.8 nM	19.4 nM	–	–
CGAGUAGGUUCAAUCGAAUAACGGUUUUCGCGAGGACCGGUACGGCCGCCACUCGUGUGAUAUCACACAUGAGGAUCACCCAUGU	45 nM	33.8 nM	–	–
CUACAUUUGUAGAAACCGGUCAACAUUAUUCGAGGACCGGUACGGCCGCCACUCGUAUCAUUUGAUACAUGAGGAUCACCCAUGU	19.2 nM	22.6 nM	–	–
AUAUAUACAUGAGGAUCACCCAUGUUAUUUCGAGGACCGGUACGGCCGCCACUCGAUAGAGUAGAAGUAACAUUUGUUAGAUGUA	19.7 nM	13.9 nM	–	–
GAGUAGAGGACGGCCGCCACUAAACAUGAGGAUCACCCAUGUCGUGAUCCGUUACCUAGGGUAGAUAGGACCGGGUCAUGUAGUC	–	–	59.3 nM	45.9 nM
AGAGCAUUGACGGCCGCCACUCGUGUCACAUGAGGAUCACCCAUGUGACGGGUGAUCGCCCGGUUGAGGACCGGGUCAAUGCUCA	9.69 nM	11.4 nM	–	–
